Reference: ChEMBL document CHEMBL3632567, “Selective Allosteric Antagonists for the G Protein-Coupled Receptor GPRC6A Based on the 2-Phenylindole Privileged Structure Scaffold” (J Med Chem, 2015)

What was measured:
[1] = target: T1, G-protein coupled receptor family C group 6 member A (Mus musculus) (UniProt Q8K4Z6); assay: Relative antagonist potency at mouse GPRC6A receptor expressed in HEK293 cells assessed as L-ornithine-induced inositol monophosphate accumulation after 1 hr by FRET assay relative to 2-[methyl-(2-morpholino-2-oxo-ethyl)amino]-1-(2-phenyl-1H-indol-3-yl)ethanone
T1 sequence (whole entry): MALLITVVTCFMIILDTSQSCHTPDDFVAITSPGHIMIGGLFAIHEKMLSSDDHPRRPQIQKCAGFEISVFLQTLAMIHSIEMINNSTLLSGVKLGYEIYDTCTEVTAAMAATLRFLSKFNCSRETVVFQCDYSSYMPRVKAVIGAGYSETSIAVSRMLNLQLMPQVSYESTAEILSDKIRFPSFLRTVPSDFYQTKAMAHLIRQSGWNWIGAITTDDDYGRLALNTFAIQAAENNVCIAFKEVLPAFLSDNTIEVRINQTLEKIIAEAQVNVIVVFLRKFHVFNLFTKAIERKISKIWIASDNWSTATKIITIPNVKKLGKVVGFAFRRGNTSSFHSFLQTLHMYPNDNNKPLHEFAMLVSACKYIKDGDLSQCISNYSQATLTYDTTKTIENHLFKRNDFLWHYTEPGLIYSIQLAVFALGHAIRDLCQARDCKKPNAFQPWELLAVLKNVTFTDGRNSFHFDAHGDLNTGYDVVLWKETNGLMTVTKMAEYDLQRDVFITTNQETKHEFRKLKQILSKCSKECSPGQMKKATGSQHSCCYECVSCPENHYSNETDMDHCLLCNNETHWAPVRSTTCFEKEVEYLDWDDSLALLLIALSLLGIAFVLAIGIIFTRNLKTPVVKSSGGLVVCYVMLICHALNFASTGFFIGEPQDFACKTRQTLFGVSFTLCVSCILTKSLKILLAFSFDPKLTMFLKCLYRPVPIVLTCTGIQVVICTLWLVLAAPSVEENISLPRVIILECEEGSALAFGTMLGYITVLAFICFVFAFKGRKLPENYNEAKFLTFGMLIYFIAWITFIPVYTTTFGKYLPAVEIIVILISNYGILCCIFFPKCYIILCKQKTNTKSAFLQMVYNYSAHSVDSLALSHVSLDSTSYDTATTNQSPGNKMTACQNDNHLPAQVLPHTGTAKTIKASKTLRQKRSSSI

[2] = target: T2, G-protein coupled receptor family C group 6 member A (Mus musculus, UniProt Q8K4Z6); assay: Antagonist activity at mouse GPRC6A receptor expressed in HEK293 cells assessed as inhibition of L-ornithine-induced inositol monophosphate accumulation after 1 hr by FRET assay; type: functional, cell-based
T2 sequence (Q8K4Z6 whole entry): T1 sequence (whole entry)
Method in brief: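 HEK-293T cells transiently co-transfected (Lipofectamine 2000, 48 h before assay) with mouse GPRC6A and Gq(G66D), 1:1, 12,500 cells/well on poly-D-lysine. Cells washed twice in HBSS/HEPES/BSA pH 7.4, then 1 h at 37 °C with compounds (up to 400 µM, 2% DMSO final) plus 500 µM L-ornithine in LiCl Ligand Buffer. IP1 read by HTRF; curves triplicate, ≥3 experiments; relative potency = IC50(reference)/IC50 × 100.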

[3] = target: T3, Extracellular calcium-sensing receptor (Rattus norvegicus, UniProt P48442); assay: Antagonist activity at rat CaSR expressed in HEK293 cells assessed as inhibition of Ca2+-induced inositol monophosphate accumulation after 30 min by FRET assay
T3 sequence (P48442 whole entry): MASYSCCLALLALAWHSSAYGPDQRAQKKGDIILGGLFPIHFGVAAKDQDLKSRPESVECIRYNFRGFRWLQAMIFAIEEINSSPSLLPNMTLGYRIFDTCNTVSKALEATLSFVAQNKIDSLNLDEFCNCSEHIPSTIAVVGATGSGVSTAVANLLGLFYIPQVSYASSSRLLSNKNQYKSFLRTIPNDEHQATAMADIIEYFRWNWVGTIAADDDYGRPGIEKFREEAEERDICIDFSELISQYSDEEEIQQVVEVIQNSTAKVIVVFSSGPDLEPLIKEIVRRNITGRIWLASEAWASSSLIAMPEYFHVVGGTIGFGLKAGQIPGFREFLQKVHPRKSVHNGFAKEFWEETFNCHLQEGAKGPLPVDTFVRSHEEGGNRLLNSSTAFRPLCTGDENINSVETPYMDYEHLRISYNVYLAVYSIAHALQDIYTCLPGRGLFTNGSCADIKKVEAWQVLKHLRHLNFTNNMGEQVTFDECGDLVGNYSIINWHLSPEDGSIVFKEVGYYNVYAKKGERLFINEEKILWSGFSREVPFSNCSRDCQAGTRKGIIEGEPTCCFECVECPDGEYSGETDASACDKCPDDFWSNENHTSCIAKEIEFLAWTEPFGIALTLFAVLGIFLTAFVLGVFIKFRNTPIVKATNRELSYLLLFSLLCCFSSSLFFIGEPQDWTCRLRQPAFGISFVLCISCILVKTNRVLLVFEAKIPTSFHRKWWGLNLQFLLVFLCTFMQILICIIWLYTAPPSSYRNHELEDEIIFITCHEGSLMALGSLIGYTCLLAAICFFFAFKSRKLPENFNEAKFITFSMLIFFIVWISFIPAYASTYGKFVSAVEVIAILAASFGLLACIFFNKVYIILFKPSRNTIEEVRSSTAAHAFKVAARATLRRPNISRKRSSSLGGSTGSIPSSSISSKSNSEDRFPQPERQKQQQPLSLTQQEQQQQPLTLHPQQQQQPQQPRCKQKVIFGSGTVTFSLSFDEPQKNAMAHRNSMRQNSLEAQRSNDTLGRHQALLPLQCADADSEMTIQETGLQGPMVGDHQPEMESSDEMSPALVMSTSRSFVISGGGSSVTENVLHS

[4] = target: T4, 5-hydroxytryptamine receptor 2C (Homo sapiens, UniProt P28335); assay: Antagonist activity at human 5HT2C receptor expressed in HEK293 cells assessed as inhibition of serotonin-induced inositol monophosphate accumulation after 1 hr by FRET assay; type: functional, cell-based
T4 sequence (P28335 whole entry): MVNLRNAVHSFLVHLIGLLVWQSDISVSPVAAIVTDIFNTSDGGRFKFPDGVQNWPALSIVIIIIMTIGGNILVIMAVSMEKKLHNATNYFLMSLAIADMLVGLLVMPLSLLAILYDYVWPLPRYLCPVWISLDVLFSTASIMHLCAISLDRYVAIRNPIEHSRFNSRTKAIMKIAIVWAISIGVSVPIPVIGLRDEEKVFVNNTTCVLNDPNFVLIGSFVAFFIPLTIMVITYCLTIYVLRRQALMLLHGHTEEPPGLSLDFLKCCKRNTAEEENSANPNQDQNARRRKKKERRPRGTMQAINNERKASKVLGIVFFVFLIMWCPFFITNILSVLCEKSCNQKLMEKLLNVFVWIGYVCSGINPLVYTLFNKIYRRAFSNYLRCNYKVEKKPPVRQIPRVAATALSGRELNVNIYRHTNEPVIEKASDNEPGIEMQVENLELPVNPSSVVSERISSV
Method in brief: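 HEK-293T cells transiently transfected with human 5-HT2C (0.25 µg DNA/well), seeded 12,500/well 48 h before assay. After two HBSS/HEPES/BSA pH 7.4 washes, compounds in 2% DMSO final with 1 µM serotonin in Ligand Buffer (1 mM CaCl2, 1 mM MgCl2, LiCl, pH 7.4) applied 1 h at 37 °C. Lysate IP1 measured by HTRF (665/615 nm ratio vs standard); pIC50 by nonlinear regression, triplicate, ≥3 experiments.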

[5] = target: Metabotropic glutamate receptor 5 (Rattus norvegicus, UniProt P31424); assay: Antagonist activity at rat mGluR5 expressed in CHO cells assessed as inhibition of L-glutamate-induced inositol monophosphate accumulation after 1 hr by FRET assay; type: functional, cell-based
Metabotropic glutamate receptor 5, sequence (P31424 whole entry): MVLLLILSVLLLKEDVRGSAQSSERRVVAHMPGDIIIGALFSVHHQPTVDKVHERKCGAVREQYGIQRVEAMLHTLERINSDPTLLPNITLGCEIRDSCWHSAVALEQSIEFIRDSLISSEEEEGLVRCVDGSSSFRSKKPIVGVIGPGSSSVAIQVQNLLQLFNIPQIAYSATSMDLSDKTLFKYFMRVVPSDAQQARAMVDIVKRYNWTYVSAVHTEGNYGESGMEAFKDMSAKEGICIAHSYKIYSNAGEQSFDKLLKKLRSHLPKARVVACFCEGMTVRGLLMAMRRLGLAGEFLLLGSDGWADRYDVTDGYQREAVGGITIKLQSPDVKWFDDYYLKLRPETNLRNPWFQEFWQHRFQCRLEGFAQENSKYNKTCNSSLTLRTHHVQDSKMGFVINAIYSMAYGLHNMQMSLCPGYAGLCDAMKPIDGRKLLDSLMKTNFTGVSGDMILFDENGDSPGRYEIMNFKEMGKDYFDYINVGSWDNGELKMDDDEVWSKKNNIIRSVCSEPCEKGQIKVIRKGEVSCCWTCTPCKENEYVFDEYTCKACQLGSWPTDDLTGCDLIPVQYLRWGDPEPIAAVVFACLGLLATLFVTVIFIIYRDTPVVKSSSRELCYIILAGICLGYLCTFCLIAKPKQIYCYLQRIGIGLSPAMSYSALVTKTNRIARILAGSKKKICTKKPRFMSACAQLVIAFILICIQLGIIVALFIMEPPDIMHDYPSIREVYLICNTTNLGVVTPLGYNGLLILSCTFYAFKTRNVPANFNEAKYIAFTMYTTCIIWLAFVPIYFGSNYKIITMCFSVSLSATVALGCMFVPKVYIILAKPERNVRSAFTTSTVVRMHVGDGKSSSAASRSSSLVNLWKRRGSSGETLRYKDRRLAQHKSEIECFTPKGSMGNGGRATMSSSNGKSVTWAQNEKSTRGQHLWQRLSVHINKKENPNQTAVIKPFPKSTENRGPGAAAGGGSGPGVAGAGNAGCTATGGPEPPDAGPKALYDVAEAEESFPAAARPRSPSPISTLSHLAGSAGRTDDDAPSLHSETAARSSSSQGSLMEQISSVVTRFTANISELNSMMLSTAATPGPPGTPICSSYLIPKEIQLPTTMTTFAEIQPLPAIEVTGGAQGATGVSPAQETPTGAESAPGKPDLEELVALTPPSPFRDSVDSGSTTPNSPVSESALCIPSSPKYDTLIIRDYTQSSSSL
Method in brief: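 CHO cells stably expressing rat mGluR5, kept in DMEM with 10% dialyzed FBS and 1% L-proline, 37 °C, 5% CO2. After two washes in HBSS/HEPES/BSA pH 7.4, cells were stimulated 1 h at 37 °C with 100 µM L-glutamate and compounds (2% DMSO final) in LiCl Ligand Buffer. IP1 accumulation by HTRF; triplicate curves, ≥3 experiments.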

[6] = target: Muscarinic acetylcholine receptor M3 (Homo sapiens, UniProt P20309); assay: Antagonist activity at human muscarinic M3 receptor expressed in HEK293 cells assessed as inhibition of carbachol-induced inositol monophosphate accumulation after 1 hr by FRET assay; type: functional, cell-based
Muscarinic acetylcholine receptor M3, sequence (P20309 whole entry): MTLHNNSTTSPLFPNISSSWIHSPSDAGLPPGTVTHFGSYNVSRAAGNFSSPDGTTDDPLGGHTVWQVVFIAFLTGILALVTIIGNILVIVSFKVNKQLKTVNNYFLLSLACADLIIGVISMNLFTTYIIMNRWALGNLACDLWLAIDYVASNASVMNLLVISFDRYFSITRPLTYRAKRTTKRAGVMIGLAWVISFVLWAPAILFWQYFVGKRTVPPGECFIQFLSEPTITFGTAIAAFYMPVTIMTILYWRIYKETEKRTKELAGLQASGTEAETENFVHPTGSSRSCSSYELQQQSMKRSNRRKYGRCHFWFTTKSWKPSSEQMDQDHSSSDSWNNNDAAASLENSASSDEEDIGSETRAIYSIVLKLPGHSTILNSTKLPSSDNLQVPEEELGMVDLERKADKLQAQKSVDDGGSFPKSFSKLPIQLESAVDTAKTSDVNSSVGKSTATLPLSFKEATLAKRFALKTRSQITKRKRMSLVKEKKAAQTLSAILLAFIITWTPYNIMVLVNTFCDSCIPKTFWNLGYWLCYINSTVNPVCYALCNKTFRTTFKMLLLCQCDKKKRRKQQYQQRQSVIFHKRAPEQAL
Method in brief: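 HEK-293T cells transfected with empty pCIneo to use their native human M3 receptors, 12,500/well, assayed 48 h later. After two HBSS/HEPES/BSA pH 7.4 washes, cells were stimulated 1 h at 37 °C with 1 mM carbachol plus compounds (2% DMSO final) in LiCl-containing Ligand Buffer. IP1 quantified by HTRF against standard; triplicate curves, at least three experiments.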

SMILES	Relative potency [1]	IC50 [2] [µM]	IC50 [3] [µM]	IC50 [4] [µM]	IC50 [5] [µM]	IC50 [6] [µM]
CN(CC(=O)c1c(-c2ccccc2)[nH]c2ccccc12)CC(=O)N1CCCC1	38	57.3				
CN(CC(=O)c1c(-c2ccccc2)[nH]c2ccc(CC(=O)N(C)C)cc12)CC(=O)N1CCOCC1	< 6	> 400				
CN(CC(=O)c1c(CO)[nH]c2ccccc12)CC(=O)N1CCOCC1	< 6	> 400				
O=C(CNCC(=O)N1CCOCC1)c1c(-c2ccccc2)[nH]c2ccccc12	9	256				
CN(CCc1c(-c2ccccc2)[nH]c2ccccc12)CC(=O)N1CCOCC1	17	132				
CN(CC(=O)c1c(-c2ccco2)[nH]c2ccccc12)CC(=O)N1CCOCC1	9	248				
CN(CC(=O)N1CCOCC1)CC(O)c1c(-c2ccccc2)[nH]c2ccccc12 (centres undefined)	< 6	> 400				
CN(CC(=O)c1c[nH]c2ccccc12)CC(=O)N1CCOCC1	< 6	> 400				
CN(CC(=O)N1CCOCC1)C(=O)c1c(-c2ccccc2)[nH]c2ccccc12	< 6	> 400				
COc1ccc2[nH]c(-c3ccccc3)c(C(=O)CN(C)CC(=O)N3CCOCC3)c2c1	33	66.1				
CN(CC(=O)c1c(-c2ccccc2)[nH]c2ccc(F)cc12)CC(=O)N1CCOCC1	55	39.8				

Stronger by IC50 [2], values ahead:

Relative potency [1]	IC50 [2] [µM]	IC50 [3] [µM]	IC50 [4] [µM]	IC50 [5] [µM]	IC50 [6] [µM]	SMILES
	6.17	347	269	269	58	CN(CCN1CCOCC1)CC(=O)c1c(-c2ccccc2)[nH]c2ccccc12
	5.5	240	209	263	51.3	O=C(CN1CCCC(C(=O)N2CCOCC2)C1)c1c(-c2ccccc2)[nH]c2ccccc12 (centres undefined)
103	21.3					CN(CC(=O)c1c(-c2ccc(F)cc2)[nH]c2ccccc12)CC(=O)N1CCOCC1
	9.33	56.2	51.3	41.7	4.17	COc1ccc(-c2[nH]c3ccccc3c2C(=O)CN(C)CC(=O)N2CCOCC2)cc1
	21.9	316	214	224	27.5	CN(CC(=O)c1c(-c2ccccc2)[nH]c2ccccc12)CC(=O)N1CCOCC1
